ChEMBL document CHEMBL2086328, “¹⁸F-labeled 2-phenylquinoxaline derivatives as potential positron emission tomography probes for in vivo imaging of β-amyloid plaques” (Eur J Med Chem, 2012)
Activity calls are given as the source filed them. The calls are words filed in the database; no cut-off is given here.

What was measured:
[1] = Displacement of [125I]IMPY from amyloid beta (1 to 42) after 2 hrs by gamma counting
Outline: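 Competition binding against [125I]IMPY (radiochemical purity >95%) on Aβ1-42 aggregates with 1% BSA solution; inhibitor 10^-4–10^-9.5 M; 37 °C, 2 h. Free and bound separated by vacuum filtration on GF/B filters, three PBS washes (0.02 M, pH 7.4, room temperature); filters gamma-counted. Three repeats; IC50 fitted, Ki from Cheng–Prusoff.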

[2] = molecular target: Amyloid-beta precursor protein (Homo sapiens) (UniProt P05067); experiment: Binding affinity to beta-amyloid in normal human brain at 1.85 MBq/[…] after 1 hr by thioflavin-S based autoradiography; details: 1.85 M, tested as the 18F-labelled form
Outline: (§1)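 Paraffin human temporal-lobe sections (5 µm; AD case or control) deparaffinized through xylene and graded ethanol, then PBS (0.2 M, pH 7.4) for 30 min. Incubated with 18F tracer (1.85 MBq/200 µL), 1 h, room temperature; washed in 40% EtOH, rinsed in water; phosphor plate exposure 2 h.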

[3] = species: Mus musculus; experiment: Binding affinity to beta-amyloid in APPswe/PSEN1 transgenic C57BL6 mouse model brain at 1.85 MBq/[…] after 1 hr by thioflavin-S based autoradiography; details: 1.85 M, tested as the 18F-labelled form
Outline: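 Transgenic mouse brain sections deparaffinized, then incubated with 18F tracer (1.85 MBq/200 µL) for 1 h at room temperature. Washed in 40% EtOH, phosphor-imaged after 2 h exposure. Same sections then stained with 0.125% thioflavin-S in 10% EtOH for 3 min and imaged by fluorescence (excitation 405 nm, long-pass 505 nm).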

[4] = molecular target: Amyloid-beta precursor protein (Homo sapiens) (UniProt P05067); experiment: Binding affinity to beta-amyloid in Alzheimer's disease patient brain at 1.85 MBq/[…] after 1 hr by thioflavin-S based autoradiography; details: 1.85 M, tested as the 18F-labelled form; outline: as §1
[5] = Binding affinity to beta-amyloid
[6] = test system: Brain; experiment: Ratio of drug level in ICR mouse brain after 2 mins to ICR mouse brain after 60 mins at 370 kBq, iv; assay type: ADME, organism-based; details: in vivo
Outline: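 Same intravenous study in ICR mice (370 kBq 18F tracer in saline/10% EtOH, n = 5 per time point). Ratio is brain %ID/g at 2 min divided by brain %ID/g at 60 min post-injection.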

[7] = test system: Brain; experiment: Biodistribution in ICR mouse brain at 370 kBq, iv after 2 mins by gamma counting; assay type: ADME, organism-based; details: in vivo
Outline: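 Male ICR mice (five weeks, 20–22 g), tail-vein injection of 18F tracer in 0.1 mL saline with 10% EtOH. Killed by decapitation at set times, n = 5 per time point. Organs removed, weighed and gamma-counted; %ID/g wet tissue from comparison with diluted aliquots of injected dose; mean ± SD.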

[8] = Lipophilicity, log D of the compound; assay type: physicochemical; details: octanol/water
Outline: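 18F tracer (740 kBq) in 3 g n-octanol plus 3 g PBS (0.05 M, pH 7.4). Vortexed 3 min at room temperature, centrifuged 5 min at 3000 rpm; weighed samples from octanol and buffer layers counted.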

Amyloid-beta precursor protein (Homo sapiens), sequence (P05067 whole entry): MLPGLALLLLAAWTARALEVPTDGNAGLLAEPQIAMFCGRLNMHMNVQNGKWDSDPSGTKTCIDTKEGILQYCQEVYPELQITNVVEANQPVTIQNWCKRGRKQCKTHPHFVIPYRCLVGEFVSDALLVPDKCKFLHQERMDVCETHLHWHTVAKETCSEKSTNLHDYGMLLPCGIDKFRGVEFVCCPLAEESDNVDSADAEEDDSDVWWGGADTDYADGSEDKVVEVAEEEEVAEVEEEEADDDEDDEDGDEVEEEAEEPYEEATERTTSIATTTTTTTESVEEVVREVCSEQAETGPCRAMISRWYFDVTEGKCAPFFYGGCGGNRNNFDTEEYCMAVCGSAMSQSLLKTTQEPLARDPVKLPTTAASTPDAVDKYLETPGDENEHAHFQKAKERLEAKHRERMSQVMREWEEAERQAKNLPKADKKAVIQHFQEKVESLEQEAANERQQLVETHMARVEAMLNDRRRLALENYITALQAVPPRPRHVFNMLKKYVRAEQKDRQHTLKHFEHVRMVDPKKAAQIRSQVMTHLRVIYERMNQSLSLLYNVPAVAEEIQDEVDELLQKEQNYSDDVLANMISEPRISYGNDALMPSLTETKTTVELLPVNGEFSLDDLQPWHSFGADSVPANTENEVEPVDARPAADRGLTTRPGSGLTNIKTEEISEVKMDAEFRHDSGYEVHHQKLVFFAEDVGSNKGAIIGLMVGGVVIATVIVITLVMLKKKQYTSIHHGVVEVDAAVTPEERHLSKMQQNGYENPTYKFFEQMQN

CNc1ccc2nc(-c3ccc(OCCF)cc3)cnc2c1
Ki [1]: 10 nM
Activity [2]: inactive
Activity [3]: Active
Activity [4]: Active

[11CH3]Nc1ccc(-c2nc3ccc(O)cc3s2)cn1
Ki [5]: 1.7 nM

CNc1ccc(/C=C/c2ccc(OCCOCCOCC[18F])nc2)cc1 [FLORBETAPIR F 18]
Ki [1]: 2.9 nM
Ratio [6]: 3.9
Ki [5]: 2.87 nM
Drug uptake [7]: 7.33 % ID/g
logD [8]: 2.41

CNc1ccc(-c2nc3ccc(O)cc3s2)cc1[18F] [FLUTEMETAMOL F 18]
Ki [5]: 0.74 nM
